Published values pooled from the literature.
Compare with care: the assays were run in different laboratories.

COc1nc(-c2cc(C)c(N[C@@H](C)c3ccc(F)cc3)nn2)ccc1-n1cnc(C)c1
AUC(0-t) (male CD-1 mouse; plasma; oral; 5 mg/kg; single dose): 12700 ng·h/mL

C=CC(=O)N1CC2CC(n3nc(-c4ccc(C(=O)Nc5ccccn5)cc4)c4c(N)ncnc43)CC2C1 (stereo not shown)
AUC(0-t) (SCID mouse; plasma; oral; 1 mg/kg): 175 ng·h/mL

CN1CCN(C2CCN(c3nccc4[nH]c(-c5cc(F)cc(F)c5)nc34)CC2)CC1
AUC(0-t) (mouse; blood; intravenous; 2 mg/kg): 1.95 µM·h

CN1C(=O)c2ccccc2[S@+]([O-])c2ccc(C(=O)NCCc3cccs3)cc21
AUC(0-t) (male C57BL/6 mouse; plasma; intraperitoneal; 30 mg/kg; single dose): 7800 ng·h/mL

COc1cc(OC)c2nccc(N3CCc4c(cc(Cn5ccnc5)cc4-c4cn(C)nc4C(F)(F)F)C3=O)c2c1
AUC(0-t) (male CD-1 mouse; plasma; oral; 50 mg/kg): 60600 ng·h/mL

CN1CCN(CC2CCN(c3cncc4[nH]c(-c5cc(F)cc(F)c5)nc34)CC2)CC1
AUC(0-t) (mouse; blood; intravenous; 2 mg/kg): 0.967 µM·h

C[C@H]1[C@@H](O)O[C@@H]2O[C@@]3(C)CC[C@H]4[C@H](C)CC[C@@H]1[C@@]24OO3
AUC(0-t) (female SCID mouse; plasma; oral; 120 mg/kg): 1870 ng·h/mL

Cn1ccnc1N1CCN(CC2CCN(c3nccc4[nH]c(-c5cc(F)cc(F)c5)nc34)CC2)CC1
AUC(0-t) (mouse; blood; intravenous; 2 mg/kg): 7.88 µM·h

CC(C)OC(=O)c1sc(Nc2ncccn2)nc1-c1cnccn1
AUC(0-t) (male CD-1 mouse; plasma; oral; 2.5 mg/kg): 54 ng·h/mL

CC(C)(C)c1cc(NC(=O)Nc2ccc(Oc3ccnc4[nH]c(=O)cnc34)cc2F)n(-c2ccccc2)n1
AUC(0-t) (BALB/c mouse; plasma; intravenous; 2 mg/kg): 154 µM·h

CNC(=O)c1cc(OC)cc2c(N3CCc4c(cc(Cn5ccnc5)cc4-c4cn(C)nc4C(F)(F)F)C3=O)ccnc12
AUC(0-t) (male CD-1 mouse; plasma; intravenous; 3 mg/kg): 3300 ng·h/mL

CN1CCN(C(=O)c2cc3c(Nc4ccc(OC(F)(F)F)cc4)ncnc3s2)CC1
AUC(0-t) (male BALB/c mouse; plasma; oral; 20 mg/kg): 2410 ng·h/mL

Cc1nc(-c2cnc(NC(C)C)n(C)c2=O)ccc1Oc1ccnc(-c2cnn(C)c2)c1
AUC(0-t) (female mouse; plasma; oral; 7.5 mg/kg; single dose): 52600 ng·h/mL

COc1ccc(C(O)COc2ccc(-c3csc(-c4ccc(OCC(O)c5ccc(OC)c(OC)c5)cc4)n3)cc2)cc1OC (stereo not shown)
AUC(0-t) (C57BL/6 mouse; plasma; oral; 75 mg/kg): 73000 ng·h/mL

CC[C@H](C)[C@@H]1NC(=O)[C@@](C)(NC(=O)[C@H](CCCNC(=N)N)NC(=O)[C@H](CC(C)C)NC(=O)[C@@H](NC(=O)[C@H](CCC(N)=O)NC(=O)[C@H](CC(C)C)NC(C)=O)[C@@H](C)O)CCCC=CCCC[C@@](C)(C(=O)N[C@@H](CC(C)C)C(=O)N[C@@H](Cc2ccc3ccccc3c2)C(N)=O)NC(=O)[C@H](CCCNC(=N)N)NC(=O)[C@H](CCC(N)=O)NC1=O
AUC(0-t) (male BALB/c mouse; plasma; intravenous; 5 mg/kg): 124000 ng·h/mL

Cc1ccc(NC(=O)c2ccc(CN3CCN(C)CC3)cc2)cc1Nc1nccc(-c2cncc(-c3oncc3C)c2)n1
AUC(0-t) (male C57BL/6 mouse; plasma; oral; 100 mg/kg/day): 37800 ng·h/mL

CS(=O)(=O)CCNCc1ccc(-c2ccc3ncnc(Nc4ccc(OCc5cccc(F)c5)c(Cl)c4)c3c2)o1
AUC(0-t) (nude mouse; plasma; oral; 200 mg/kg; single dose): 234000 ng·h/mL

COc1ccc2nccc(N3CCc4c(cc(Cn5ccnc5)cc4-c4cn(C)nc4C(F)(F)F)C3=O)c2c1
AUC(0-t) (male CD-1 mouse; plasma; oral; 10 mg/kg): 2080 ng·h/mL

Cc1c2c(n(-c3ccc(Cl)cc3Cl)c1-c1ccc(OS(=O)(=O)CCC(F)(F)F)cc1)CCN(N1CCCCC1)C2=O
AUC(0-t) (mouse; plasma; oral; 6 µmol/kg; single dose): 3.6 µM·h
